Experiments:
[1] = target: T1, Melatonin receptor type 1A (Homo sapiens, UniProt P48039); assay: Intrinsic activity of Melatonin receptor type 1A evaluated on [35S]GTP-gamma-S, binding in Chinese hamster ovarian (CHO) cells; assay type: functional, cell-based
[2] = target: T2, Melatonin receptor type 1B (Homo sapiens) (UniProt P49286); assay: Antagonist potency determined against 3 nM melatonin for Melatonin receptor type 1B; assay type: functional
T2 sequence (whole entry): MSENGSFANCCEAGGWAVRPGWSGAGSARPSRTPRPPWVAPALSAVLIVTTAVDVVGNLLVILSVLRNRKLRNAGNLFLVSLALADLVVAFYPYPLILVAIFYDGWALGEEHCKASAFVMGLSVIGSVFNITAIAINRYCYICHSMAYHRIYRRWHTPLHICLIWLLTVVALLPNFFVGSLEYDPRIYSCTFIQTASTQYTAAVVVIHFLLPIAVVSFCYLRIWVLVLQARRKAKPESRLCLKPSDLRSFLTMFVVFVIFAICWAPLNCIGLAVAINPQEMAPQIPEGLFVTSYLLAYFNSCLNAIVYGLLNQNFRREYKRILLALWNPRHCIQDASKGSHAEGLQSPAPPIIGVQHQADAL
Summary of the method: (§1)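 Antagonist mode of [³⁵S]GTPγS binding on membranes (20 µg/mL) of CHO cells stably expressing human MT₁ or MT₂. […] Incubation 1 h at room temperature, GF/B filtration. Nonspecific binding with 10 µM GTPγS.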

[3] = target: T1, Melatonin receptor type 1A; assay: Antagonist potency determined against 30 nM melatonin for Melatonin receptor type 1A; assay type: functional; summary of the method: as §1
[4] = target: T1, Melatonin receptor type 1A; assay: Binding affinity on human melatonin receptor type 1A stably transfected in human embryonic kidney (HEK 293) using 2-[125I]iodomelatonin as radioligand.; assay type: cell-based, HEK293
[5] = target: T3, Melatonin receptor type 1B (Homo sapiens, UniProt P49286); assay: Intrinsic activity at human Melatonin receptor type 1B evaluated on [35S]GTP-gamma-S, binding in Chinese hamster ovarian (CHO) cells; assay type: functional, cell-based
T3 sequence (P49286 whole entry): T2 sequence (whole entry)

[6] = target: T3, Melatonin receptor type 1B; assay: Binding affinity on human melatonin receptor type 1B stably transfected in human embryonic kidney (HEK 293) cells using 2-[125I]iodomelatonin as radioligand.; assay type: cell-based, HEK293
[7] = target: T1, Melatonin receptor type 1A; assay: Intrinsic activity evaluated on [35S]GTP -gamma-S binding in Chinese hamster ovarian (CHO) cells, stably expressing human Melatonin receptor type 1A; assay type: functional, cell-based

T1 sequence (P48039 whole entry): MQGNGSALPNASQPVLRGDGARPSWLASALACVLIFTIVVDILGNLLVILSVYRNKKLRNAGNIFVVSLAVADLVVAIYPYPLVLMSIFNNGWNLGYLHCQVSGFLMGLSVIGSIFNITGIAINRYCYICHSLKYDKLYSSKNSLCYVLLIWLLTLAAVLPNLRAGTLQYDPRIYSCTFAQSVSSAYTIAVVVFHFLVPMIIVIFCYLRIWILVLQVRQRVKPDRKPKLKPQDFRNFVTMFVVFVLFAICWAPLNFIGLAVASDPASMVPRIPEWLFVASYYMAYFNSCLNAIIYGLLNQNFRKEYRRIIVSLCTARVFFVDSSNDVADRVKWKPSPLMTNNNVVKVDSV

Work on `COc1ccc2oc(Cc3cccc(C(F)(F)F)c3)c(CCNC(C)=O)c2c1` yielded an EC50 [1] greater than 10000 nM, a Kb [2] of 2.4 nM and a Kb [3] of 89 nM. It also gave a Ki [4] of 80 nM, an EC50 [5] of 1.26 nM and a Ki [6] of 1.17 nM.

`CC(=O)NCCc1c(Cc2ccccc2)oc2ccccc12` was tested, and the Kb [2] was 12 nM, the Kb [3] was 27 nM and the Ki [4] was 155 nM. The EC50 [5] was greater than 10000 nM, the EC50 [7] was greater than 10000 nM and the Ki [6] was 10.6 nM.

Work on `CCCCCOc1ccc2oc(Cc3ccccc3)c(CCNC(C)=O)c2c1` yielded a Ki [4] of 42.7 nM and a Ki [6] of 9.64 nM.

In the case of `CCc1ccc2oc(Cc3cccc(OC)c3)c(CCNC(C)=O)c2c1`, the Kb [2] is reported as 18 nM, the Kb [3] is reported as 266 nM and the Ki [4] is reported as 288 nM. The EC50 [5] was 19 nM, the EC50 [7] was greater than 10000 nM and the Ki [6] was 17 nM.

`COc1ccc2oc(Cc3ccccc3OC)c(CCNC(C)=O)c2c1` showed a Kb [2] of 0.88 nM, a Kb [3] of 26 nM and a Ki [4] of 14.3 nM. For the same compound, the EC50 [5] was 0.41 nM, the EC50 [7] was greater than 10000 nM and the Ki [6] was 0.34 nM.

For `COc1cccc(Cc2oc3ccc(OC)cc3c2CCNC(C)=O)c1`, the Kb [2] was 1.65 nM, the Kb [3] was 26 nM and the Ki [4] was 40.6 nM. The EC50 [5] was 0.72 nM, the EC50 [7] was 37 nM and the Ki [6] was 0.32 nM.

Work on `C=CC(=O)NCCc1c(-c2ccccc2)oc2ccc(OC)cc12` yielded a Ki [4] of 0.02 nM and a Ki [6] of 0.01 nM.

`COc1ccc(Cc2oc3ccc(OC)cc3c2CCNC(C)=O)cc1` was tested, and the Kb [2] was 0.42 nM, the Kb [3] was 35 nM and the Ki [4] was 24 nM. It also gave an EC50 [5] greater than 10000 nM, an EC50 [7] greater than 10000 nM and a Ki [6] of 0.5 nM.

For `C=CC(=O)NCCc1c(Cc2cccc(OC)c2)oc2ccc(OC)cc12`, the Ki [4] was 55 nM and the Ki [6] was 2.76 nM.

In the case of `COc1ccc2oc(Cc3ccccc3)c(CCNC(=O)CI)c2c1`, the Ki [4] is reported as 8.67 nM and the Ki [6] is reported as 0.41 nM.

`C=CC(=O)NCCc1c(Cc2ccccc2)oc2ccc(OC)cc12` was tested, and the Ki [4] was 53.7 nM and the Ki [6] was 0.69 nM.

`CC(=O)NCCc1c(Cc2ccccc2)oc2ccc(O)cc12` gave a Ki [4] of 569 nM and a Ki [6] of 79.9 nM.

`CNC(=O)NCCc1c(Cc2ccccc2)oc2ccc(OC)cc12` was tested, and the Ki [4] was 5.37 nM and the Ki [6] was 0.35 nM.

`C=CCC(=O)NCCc1c(Cc2cccc(OC)c2)oc2ccc(OC)cc12` gave a Kb [2] of 0.24 nM, a Kb [3] of 57 nM and an EC50 [5] of 0.39 nM. It also gave an EC50 [7] of 138 nM.

In the case of `COc1cccc(Cc2oc3ccccc3c2CCNC(C)=O)c1`, the Ki [4] is reported as 229 nM and the Ki [6] is reported as 18.6 nM.

For `CCCC(=O)NCCc1c(Cc2ccccc2)oc2ccc(OC)cc12`, the Ki [4] was 3.29 nM and the Ki [6] was 0.2 nM.

In the case of `COc1ccc2oc(CC3CCCCC3)c(CCNC(C)=O)c2c1`, the Kb [2] is reported as 7 nM, the Kb [3] is reported as 242 nM and the Ki [4] is reported as 66.4 nM. The EC50 [5] was 10 nM, the EC50 [7] was 481 nM and the Ki [6] was 2.49 nM.

For `COc1ccc2oc(-c3ccccc3)c(CCNC(=O)c3ccco3)c2c1`, the Ki [4] was 12.9 nM and the Ki [6] was 1.7 nM.

`COc1ccc2oc(CCCc3ccccc3)c(CCNC(C)=O)c2c1` gave a Ki [4] of 31.5 nM and a Ki [6] of 1.52 nM.

In the case of `COc1ccc2oc(Cc3cccnc3)c(CCNC(C)=O)c2c1`, the Ki [4] is reported as 29 nM and the Ki [6] is reported as 3.53 nM.

Compound `COc1ccc2oc(Cc3cccc(F)c3)c(CCNC(C)=O)c2c1` has a Ki [4] of 0.75 nM and a Ki [6] of 0.23 nM.

`CNC(=O)NCCc1c(-c2ccccc2)oc2ccc(OC)cc12` showed a Ki [4] of 0.04 nM and a Ki [6] of 0.04 nM.

`CCCCCCOc1ccc2oc(Cc3ccccc3)c(CCNC(C)=O)c2c1` gave a Ki [4] of 8.2 nM and a Ki [6] of 3.21 nM.

For `COc1ccc2oc(Cc3cc(C(F)(F)F)cc(C(F)(F)F)c3)c(CCNC(C)=O)c2c1`, the Ki [4] was 476 nM and the Ki [6] was 340 nM.

`CCc1ccc2oc(Cc3ccccc3)c(CCNC(C)=O)c2c1` gave a Ki [4] of 64.4 nM and a Ki [6] of 8.25 nM.

Work on `C=CCC(=O)NCCc1c(Cc2ccccc2)oc2ccc(OC)cc12` yielded a Kb [2] of 0.16 nM, a Ki [4] of 3.51 nM and an EC50 [5] of 0.17 nM. The EC50 [7] was 25 nM and the Ki [6] was 0.06 nM.

`C=CCC(=O)NCCc1c(-c2ccccc2)oc2ccc(OC)cc12` showed a Ki [4] of 0.01 nM and a Ki [6] of 0.02 nM.

`C/C=C/C(=O)NCCc1c(-c2ccccc2)oc2ccc(OC)cc12` gave a Ki [4] of 1.01 nM and a Ki [6] of 0.21 nM.

For `COc1ccc2oc(Cc3ccccc3)c(CCNC(C)=O)c2c1`, the Kb [2] was 0.21 nM, the EC50 [5] was greater than 10000 nM and the EC50 [7] was 21 nM. The Ki [6] was 0.05 nM.

In the case of `COc1ccc2oc(Cc3cccc(Cl)c3)c(CCNC(C)=O)c2c1`, the Ki [4] is reported as 7.19 nM and the Ki [6] is reported as 0.22 nM.

Compound `COc1ccc2oc(-c3ccccc3)c(CCNC(C)=O)c2c1` has a Ki [4] of 0.01 nM, an EC50 [5] of 0.096 nM and an EC50 [7] of 0.17 nM. The Ki [6] was 0.02 nM.

With `COc1ccc2oc(Cc3c(Cl)cccc3Cl)c(CCNC(C)=O)c2c1` the Ki [4] was 84.5 nM and the Ki [6] was 12.8 nM.

`COc1ccc2oc(Cc3ccccc3)c(CCNC(=O)c3ccco3)c2c1` was tested, and the Ki [4] was 698 nM and the Ki [6] was 36.7 nM.
